Variants at the floor of the assay were thinned out.

B1: tRNA (parent)
chain: GUUCCGUUGGCGUAAUGGUAACGCGUCUCCCUCCUAAGGAGAAGACUGCGGGUUCGAGUCCCGUACGGAACG

Variants of B1 are the subject of this data set. As to the kind of experiment: yeast fitness relative to wild type (ratio to wild type); higher = fitter; tRNA-Arg(CCU), competitive growth, 37 C, YPD. The method, boiled down: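 Changes in genotype frequencies gave Darwinian fitness relative to wild type. Frequencies were read by 100-nucleotide paired-end sequencing of gene amplicons before and after pooled Saccharomyces cerevisiae strains, carrying tRNA-Arg(CCU) gene variants at the native locus, were competed in YPD at 37°C for 24 hours in six replicates. A genotype was kept only with ≥ 100 starting reads, and estimates < 0.5 were set to 0.5.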
In the case of GUUCCGUUGGCGUAAUGGUAACGCGUCUCCCUCCUAGGGAGAAGACUGCGGGUUCGAGUCCCGUACGGUACG, the yeast fitness stood at 0.856.
As for GUUCCGUUGGCGUAAUGGUAACGCGUCUCCCUCCUAGGGAGAAGACUGCGGGUUCAAGUCCCAUACGGAACG, the yeast fitness was not above 0.5.
GUUCCGUUGGCGUAAUGGUAACGCGUCUCCCUCCUAGGGAGAACACUGCGGGUUCGUGUCCCCUACGGAACG: the yeast fitness was not above 0.5.
As for GUUCCGUUGGCGUAAUGGUAACGCGUCUCCCUCCUAGGGAGAAGACUGCGGGUUCAAGUCCAGUACGGAGCG, the yeast fitness is not above 0.5.
The value for GUUCCGUUGGCGUAAUGGUAACGCGUCUCCCUCCUAGGGAGAAGACUGCGGGUUAGACUCCCGUACGCAACG was not above 0.5; that for GUUCCGUUGGCGUAAUGGUAACGCGUCUCCCUCCUAGGGAGAAGACUGCGGGUUUAAGUCCCGUAGGGAACG was not above 0.5.
The value for GUUCCGUUGGCGUAAUGGUAACGCGUCUCCCUCCUAGGGAGAAGACUGCGAGUUCGAGUCCCGUACGGAACG was 0.704; that for GUUCCGUUGGCGUAAUGGUAACGCGUCUCCCUCCUAGGGAGAAGACUGCGGGUUCGAGUCCCGUAGGGAACG was 0.692.
For GUUCCGUUGGCGUAAUGGUAACGCGUCUCCCUCCUAGGGAGAAGACUGCGGGUUCGAGUCCCGUAUGGAACG, the yeast fitness was 0.828.
Then GUUCCGUUGGCGUAAUGGUAACGCGUCUCCCUCCUAGGGAGAAGACUGCGGGUUCGAGUCCCGUACGAGACG, with not above 0.5; and GUUCCGUUGGCGUAAUGGUAACGCGUCUCCCUCCUAGGGAGAAGACUGCGGGUUCGAGUCCCGUACGCAACG, with 0.665; and GUUCCGUUGGCGUAAUGGUAACGCGUCUCCCUCCUAGGGAGAAGACUGCGGGUUCGAGUCCCGUACGAAACG, with 0.88.
The value for GUUCCGUUGGCGUAAUGGUAACGCGUCUCCCUCCUAGAGAGAAGACUGCGGGUUUGAGGCCCGUACGGAACG was not above 0.5.
The value for GUUCCGUUGGCGUAAUGGUAACGCGUCUCCCUCCUAGGGAGAAGACUGCGGGAUCGAGUCCCGUACGGAACG was not above 0.5; that for GUUCCGUUGGCGUAAUGGUAACGCGUCUCCCUCCUAGGGAGAAGACUGCGGGUUCGAGUCCGGUACGGAACG was 0.676; that for GUUCCGUUGGCGUAAUGGUAACGCGUCUCCCUCCUAGGGACAUGACUGCGGGUUCGAGUCCCGUAUGGCACG was not above 0.5.
Turning to GUUCCGUUGGCGUAAUGGUAACGCGUCUCCCUCCUAGGGAGAAGUCUGCGGGUUCGAGUCCCGUACGGAACG, the yeast fitness is 0.684.
Then GUUCCGUUGGCGUAAUGGUAACGCGUCUCCCUCCUAGGAAGAAGACUGCGGGUUCGAGUCCCGUACGGUACG, with 0.589; and GUUCCGUUGGCGUAAUGGUAACGCGUCUCCCUCCUAUGGCGGAGACUGCGGGUUCGAGUCCCGUACGGAACG, with not above 0.5.
Regarding GUUCCGUUGGCGUAAUGGUAACGCGUCUCCCUCCUAGGGAGAAGCCUGCGGGUUCGAGUCGCGUACGGAUCG, the yeast fitness is not above 0.5.
For GUUCCGUUGGCGUAAUGGUAACGCGUCUCCCUCCUAGGGAGAAGACUGCGGGUUAGAGUCCCGUACGGAACG, the yeast fitness is not above 0.5.
The value for GUUCCGUUGGCGUAAUGGUAACGCGUCUCCCUCCUAGGGAGAAGACUGCGGGUUGGAGUCCCGUAGGGAACG was not above 0.5; that for GUUCCGUUGGCGUAAUGGUAACGCGUCUCCCUCCUAGGGAGAAGACUGCGGGCUCGAGUCCGGUACGGAACG was 0.594; that for GUUCCGUUGGCGUAAUGGUAACGCGUCUCCCUCCUAGGGAGAAGACUGCGGCUUCGAGUCCCGUACGGAACG was not above 0.5.
Then GUUCCGUUGGCGUAAUGGUAACGCGUCUCCCUCCUAGGGAGAAGACUGCGGAUUCGAGUCCCGUACGGAACG, with 0.583; and GUUCCGUUGGCGUAAUGGUAACGCGUCUCCCUCCUAUGGAGGAGUCUGCGGGUUCGAGUCCCGUAUGGAACG, with not above 0.5; and GUUCCGUUGGCGUAAUGGUAACGCGUCUCCCUCCUAGGGAGAAGACUGCGGGUUCGAGUCACCUACGGAACG, with not above 0.5.
The value for GUUCCGUUGGCGUAAUGGUAACGCGUCUCCCUCCUAGGGAGAAGACUGCGGGCUCGAAUCCCGUACGAAACG was not above 0.5.
Take GUUCCGUUGGCGUAAUGGUAACGCGUCUCCCUCCUAGGGAGAAGACUGGGGGUUCGAGUCCCGUACGGAACG: the yeast fitness was 0.788.
The value for GUUCCGUUGGCGUAAUGGUAACGCGUCUCCCUCCUAGGGAGAAGACUGAGGGUUCGAGUCCCGUACGGAACG was 0.546; that for GUUCCGUUGGCGUAAUGGUAACGCGUCUCCCUCCUAGGGAGAAGACUGCGCGUUCGAGUCCGGUAUGGAACG was not above 0.5.
For GUUCCGUUGGCGUAAUGGUAACGCGUCUCCCUCCUAUGGAGGAGACUGCGGGUUCGAGUCCCGUACGGUACG, the yeast fitness was not above 0.5.
Take GUUCCGUUGGCGUAAUGGUAACGCGUCUCCCUCCUAUGGAGGAGACUGCGGGUUCGAGUCCCGUACGGCACG: the yeast fitness was not above 0.5.
Then GUUCCGUUGGCGUAAUGGUAACGCGUCUCCCUCCUAGGGAGAAGACUGCGGGUUCGAGUGCCGUACGAAACG, with not above 0.5.
The value for GUUCCGUUGGCGUAAUGGUAACGCGUCUCCCUCCUAGGGAGAACACUGCGGGUUCGUGUCCCGUACUGCACG was not above 0.5; that for GUUCCGUUGGCGUAAUGGUAACGCGUCUCCCUCCUAGGGAAAAGACUGCGGGUUCGAGUCCCGUACGGAACG was 0.805.
The value for GUUCCGUUGGCGUAAUGGUAACGCGUCUCCCUCCUAGGGAGAAGACUGCGGGUUCGAGUACCGUACGGAACG was 0.661.
Regarding GUUCCGUUGGCGUAAUGGUAACGCGUCUCCCUCCUAGGGAGAAGACUGCGGGUUCGAGUGCCGUACGGAACG, the yeast fitness is not above 0.5.
Then GUUCCGUUGGCGUAAUGGUAACGCGUCUCCCUCCUAGGGAGAAGACUGCGGGUUCGAGUUCCGUACGGAACG, with 0.631.
Then GUUCCGUUGGCGUAAUGGUAACGCGUCUCCCUCCUAGGGAGAAGACUGGGGGUUCGCGUCCCGUACGGAACG, with 0.798; and GUUCCGUUGGCGUAAUGGUAACGCGUCUCCCUCCUAGGGAGAAGACUGCGGGUUCGAGCCCCGUACGGAACG, with 0.741; and GUUCCGUUGGCGUAAUGGUAACGCGUCUCCCUCCUAGGGAGAAGACUGCGCGUUCGAGUCCGGUACGGAACG, with 0.55.
Then GUUCCGUUGGCGUAAUGGUAACGCGUCUCCCUCCUAUGGAGACGACCGCGGGUUCGAGUGCCGUACGGAACG, with not above 0.5; and GUUCCGUUGGCGUAAUGGUAACGCGUCUCCCUCCUAGGGAGAAGACUGCGGGUUCGAGUCCCGUACGGAGCG, with 0.832; and GUUCCGUUGGCGUAAUGGUAACGCGUCUCCCUCCUAGGGAGAAGAUUGCGGGUUCGAGUCCCGUACGGAACG, with 0.722.
Consider GUUCCGUUGGCGUAAUGGUAACGCGUCUCCCUCCUAUGGAGAAGACUGCGGGUUCGAGUCCCGUACGGAACG, for which the yeast fitness amounted to 0.722.
With GUUCCGUUGGCGUAAUGGUAACGCGUCUCCCUCCUAGGGAGAAGACUGCGGGUUCGAGUCACGUAUGGAACG, the yeast fitness is not above 0.5.
The value for GUUCCGUUGGCGUAAUGGUAACGCGUCUCCCUCCUAUGGUGAAGACUGCGGGUUCCAGUCCCGUACGGUACG was not above 0.5; that for GUUCCGUUGGCGUAAUGGUAACGCGUCUCCCUCCUAGGAGAAGGACUGCGGGUUCGAGUCCCGUACGGAACG was not above 0.5.
Then GUUCCGUUGGCGUAAUGGUAACGCGUCUCCCUCCUAGGGAGAAGACUGCGGGUUCGAGUCCCGAACGGAACG, with 0.61; and GUUCCGUUGGCGUAAUGGUAACGCGUCUCCCUCCUAGGGAGAAGACUGCGGGUUCGAGUCCCGUCCGGAACG, with 0.942; and GUUCCGUUGGCGUAAUGGUAACGCGUCUCCCUCCUAGAGAGAAGACUGCGGGUUCGAGUCCCGUACGGAACG, with 0.725.
The value for GUUCCGUUGGCGUAAUGGUAACGCGUCUCCCUCCUAGGGACAUGACUGCGGGUUCGAGUCCCGUACGGAACG was not above 0.5.
Take GUUCCGUUGGCGUAAUGGUAACGCGUCUCCCUCCUAGGGAGAAGACUACAGGUUCGAGGCCCGUACGGAACG: the yeast fitness turned out to be 0.66.
Then GUUCCGUUGGCGUAAUGGUAACGCGUCUCCCUCCUAUGGUGAAGACUGCGGGUUCGAGUCCCGCACAGAACG, with not above 0.5; and GUUCCGUUGGCGUAAUGGUAACGCGUCUCCCUCCUAUGGUGAAGACUGCGGGUUCGAGUCCCGUACCGAACG, with 0.563; and GUUCCGUUGGCGUAAUGGUAACGCGUCUCCCUCCUAGGGAGAAGACUGCGGGUUCAAGUCCCGUACGGAACG, with 0.825.
As to GUUCCGUUGGCGUAAUGGUAACGCGUCUCCCUCCUAGGGAGAAGACUGCGGGUUCGCGUCCCGUACGGAACG, the yeast fitness is 0.545.
The value for GUUCCGUUGGCGUAAUGGUAACGCGUCUCCCUCCUAUGGCGAAGACUGCGGGUUCGAAUCCCGUACGGAACG was 0.591; that for GUUCCGUUGGCGUAAUGGUAACGCGUCUCCCUCCUAGGGAGAAGCCUGCGGGUUCGAGUCUCGUACGGAACG was 0.579.
The value for GUUCCGUUGGCGUAAUGGUAACGCGUCUCCCUCCUAGGGAGAAGCCUGCGGGUUCGAGUCGCGUACGGAACG was not above 0.5.
As for GUUCCGUUGGCGUAAUGGUAACGCGUCUCCCUCCUAGGGAGAAGAUUGCGGGUUUGAGUCCCGUACGGAACG, the yeast fitness was not above 0.5.
The value for GUUCCGUUGGCGUAAUGGUAACGCGUCUCCCUCCUAGGGAGAAGUCUGCGGGUUCGAGACCCGUACGGAACG was not above 0.5; that for GUUCCGUUGGCGUAAUGGUAACGCGUCUCCCUCCUAGGGAGAAGACUGCCGGUUCGAGUCCCGUACGGAACG was 0.693.
Then GUUCCGUUGGCGUAAUGGUAACGCGUCUCCCUCCUAGGGAGAAGACUGCCGGUACGAGUCACGUACGGAACG, with not above 0.5.
The value for GUUCCGUUGGCGUAAUGGUAACGCGUCUCCCUCCUAGGGAGAAGGCUACGGGUUCGAGUCCCGUACGGAACG was 0.557; that for GUUCCGUUGGCGUAAUGGUAACGCGUCUCCCUCCUAGGGAGAAGACUGCGGGUUCGAGUCCCCUACGCAACG was not above 0.5.
As for GUUCCGUUGGCGUAAUGGUAACGCGUCUCCCUCCUAUGGAGUAGACUGCGGGUUCGAGUCCCGUAAGGCACG, the yeast fitness is 0.572.
Then GUUCCGUUGGCGUAAUGGUAACGCGUCUCCCUCCUAUGGAGUAGACUGCGGCUUCGAGUCCCGUACGGAACG, with 0.575; and GUUCCGUUGGCGUAAUGGUAACGCGUCUCCCUCCUAUGGAGCAGACUGCGGGUUUGAGUCCCGUACGGUACG, with not above 0.5; and GUUCCGUUGGCGUAAUGGUAACGCGUCUCCCUCCUAGGGAGAAGACUGCGGGUUCGAGUCCCCUACGGAACG, with 0.66.
The value for GUUCCGUUGGCGUAAUGGUAACGCGUCUCCCUCCUAGGGAGAAGACUGCGGGUUCGAGUCCCAUACGGAACG was 0.62; that for GUUCCGUUGGCGUAAUGGUAACGCGUCUCCCUCCUAGGAAGAAGACUGCGGGUUCGAGUCCAGUACGGCACG was not above 0.5.
The value for GUUCCGUUGGCGUAAUGGUAACGCGUCUCCCUCCUAUGGAGGAGUCUGCGGGUUCGAGUCCCGUACGGAACG was 0.592; that for GUUCCGUUGGCGUAAUGGUAACGCGUCUCCCUCCUAGGGAGAAGUCUGCGGGUUCGAGUUCCGUACGGAGCG was not above 0.5.
